According to ChEMBL document CHEMBL2380222, “Arylsulfonamide pyrimidines as VLA-4 antagonists” (Bioorg Med Chem Lett, 2013):

Legend:
[1] = Oral bioavailability in Sprague-Dawley rat; assay type: ADME, organism-based; conditions: in vivo
[2] = Plasma concentration in po dosed Sprague-Dawley rat after 12 hrs; assay type: ADME, organism-based
[3] = AUC in po dosed Sprague-Dawley rat; assay type: ADME, organism-based; conditions: plasma
[4] = AUC in iv dosed Sprague-Dawley rat; assay type: ADME, organism-based; conditions: plasma
[5] = Inhibition of VLA-4 (unknown origin) binding to VCAM-1 in human Jurkat TM cells after 30 mins by fibronectin mediated cell adhesion assay; assay type: cell-based
Method in brief: (§1)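 Calcein-labelled Jurkat TM cells (10^5/well) in Hepes 20 mM, NaCl 140 mM, CaCl2 1 mM, MgCl2 1 mM, 0.3% BSA with activating anti-α4 TS2/16. Cells were preincubated 30 min on wet ice with anti-α5 (5 µg/ml) and a compound dose–response, then bound 35 min at 37 °C, 5% CO2 to human plasma fibronectin-coated wells. Wells were washed 3× and read by fluorescence to give IC50.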

[6] = Plasma concentration in po dosed Sprague-Dawley rat after 6 hrs; assay type: ADME, organism-based
Mus musculus [7] = assay: Inhibition of Eos influx in Black/6 mouse acute pulmonary cellular influx model at 3 mg/kg, po bid administered 1hr prior and 12 hrs post ova/alum challenge on day 28 and 29 relative to vehicle-treated control; assay type: functional
Method in brief: (§2)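 Female Black/6 mice were sensitized i.p. with ova/alum on day 1, boosted on day 14, and challenged with aerosolized ova on days 28 and 29. Compound was given by oral gavage (5 ml/kg) twice daily on days 28–29, 1 h before and 12 h after challenge. BAL was collected on day 30, 48 h after the first challenge. Eosinophil influx was reported as % inhibition against vehicle or against PS/2 (anti-α4, 10 mg/kg iv, 2 h before first challenge).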

Mus musculus [8] = assay: Inhibition of Eos influx in Black/6 mouse acute pulmonary cellular influx model at 3 mg/kg, po bid administered 1hr prior and 12 hrs post ova/alum challenge on day 28 and 29 relative to PS/2; assay type: functional; method in brief: as §2
Mus musculus [9] = assay: Inhibition of Eos influx in Black/6 mouse acute pulmonary cellular influx model at 10 mg/kg, po bid administered 1hr prior and 12 hrs post ova/alum challenge on day 28 and 29 relative to vehicle-treated control; assay type: functional; method in brief: as §2
Mus musculus [10] = assay: Inhibition of Eos influx in Black/6 mouse acute pulmonary cellular influx model at 10 mg/kg, po bid administered 1hr prior and 12 hrs post ova/alum challenge on day 28 and 29 relative to alpha4 antibody PS/2; assay type: functional; method in brief: as §2
[11] = Inhibition of VLA-4 in mouse serum binding to VCAM-1 in human Jurkat TM cells after 30 mins by fibronectin mediated cell adhesion assay; assay type: cell-based; conditions: 0.5 h
[12] = Inhibition of VLA-4 in rat serum binding to VCAM-1 in human Jurkat TM cells after 30 mins by fibronectin mediated cell adhesion assay; assay type: cell-based; conditions: 0.5 h
Method in brief: (§3)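 Cells were preincubated 30 min on wet ice with anti-α5 (5 µg/ml) and a compound dose–response, then allowed to bind 35 min at 37 °C, 5% CO2 to human plasma fibronectin-coated wells. Wells were washed 3× and read by fluorescence to give IC50.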

[13] = Inhibition of VLA-4 in human serum binding to VCAM-1 in human Jurkat TM cells after 30 mins by fibronectin mediated cell adhesion assay; assay type: cell-based; conditions: 0.5 h; method in brief: as §3
[14] = Inhibition of VLA-4 binding to VCAM-1 in human Jurkat TM cells after 30 mins by fibronectin mediated cell adhesion assay using BSA; assay type: cell-based; method in brief: as §1

CCN(CC)c1ncc(N(C)S(=O)(=O)c2ccc(Cl)cc2)c(N[C@@H](Cc2ccc(OC(=O)N(C)C)cc2)C(=O)O)n1
bioavailability [1]: 73%
concentration at 12 h [2]: 130 ng/mL
AUC [3]: 23000 ng·h/mL
AUC [4]: 32000 ng·h/mL
IC50 [5]: 3 nM

CCN(CC)c1ncc(N(C(C)C)S(=O)(=O)c2ccc(F)c(F)c2)c(N[C@@H](Cc2ccc(OC(=O)N(C)C)cc2)C(=O)O)n1
IC50 [5]: 7 nM

CN(C)C(=O)Oc1ccc(C[C@H](NC(=O)[C@H]2N(S(=O)(=O)c3cnn(C)c3)CSC2(C)C)C(=O)O)cc1
IC50 [5]: 2 nM

CCN(CC)c1ncc(N(C)S(=O)(=O)c2ccc(C)cc2)c(N[C@@H](Cc2ccc(OC(=O)N(C)C)cc2)C(=O)O)n1
bioavailability [1]: 15%
AUC [3]: 6000 ng·h/mL
concentration at 6 h [6]: 100 ng/mL
AUC [4]: 41000 ng·h/mL
IC50 [5]: 2 nM

CCN(CC)c1ncc(N(C)S(=O)(=O)c2ccc(F)cc2F)c(N[C@@H](Cc2ccc(OC(=O)N3CCCC3)cc2)C(=O)O)n1
bioavailability [1]: 17%
concentration at 12 h [2]: 100 ng/mL
AUC [3]: 16000 ng·h/mL
AUC [4]: 90000 ng·h/mL
IC50 [5]: 8 nM

CCN(CC)c1ncc(N(CC)S(=O)(=O)c2ccc(F)c(F)c2)c(N[C@@H](Cc2ccc(OC(=O)N(C)C)cc2)C(=O)O)n1
bioavailability [1]: 24%
concentration at 12 h [2]: 8 ng/mL
AUC [3]: 4200 ng·h/mL
AUC [4]: 17000 ng·h/mL
IC50 [5]: 4 nM

CCN(CC)c1ncc(N(C(C)C)S(=O)(=O)c2ccc(Cl)cc2)c(N[C@@H](Cc2ccc(OC(=O)N(C)C)cc2)C(=O)O)n1
IC50 [5]: 4 nM

CCN(CC)c1ncc(N(C)S(=O)(=O)c2ccc(F)cc2)c(N[C@@H](Cc2ccc(OC(=O)N(C)C)cc2)C(=O)O)n1
inhibition in vivo at 3 mg/kg (Mus musculus [7]): 3%
inhibition in vivo at 3 mg/kg (Mus musculus [8]): 5%
inhibition in vivo at 10 mg/kg (Mus musculus [9]): 45%
inhibition in vivo at 10 mg/kg (Mus musculus [10]): 80%
IC50 [11]: 6 nM
IC50 [12]: 280 nM
IC50 [13]: 45 nM
IC50 [14]: 2 nM
bioavailability [1]: 74%
concentration at 12 h [2]: 120 ng/mL
AUC [3]: 20000 ng·h/mL
AUC [4]: 27000 ng·h/mL
IC50 [5]: 2 nM

CCN(CC)c1ncc(N(CC)S(=O)(=O)c2ccc(Cl)cc2)c(N[C@@H](Cc2ccc(OC(=O)N3CCCC3)cc2)C(=O)O)n1
bioavailability [1]: 31%
concentration at 12 h [2]: 100 ng/mL
AUC [3]: 34000 ng·h/mL
AUC [4]: 110000 ng·h/mL
IC50 [5]: 17 nM

CCN(CC)c1ncc(N(CC)S(=O)(=O)c2ccc(F)cc2F)c(N[C@@H](Cc2ccc(OC(=O)N3CCCC3)cc2)C(=O)O)n1
bioavailability [1]: 34%
concentration at 12 h [2]: 50 ng/mL
AUC [3]: 28000 ng·h/mL
AUC [4]: 83000 ng·h/mL
IC50 [5]: 9 nM
